Results reported in ChEMBL document CHEMBL4393719, “Tetrahydro-3-benzazepines with fluorinated side chains as NMDA and σ1 receptor antagonists: Synthesis, receptor affinity, selectivity and antiallodynic activity” (Eur J Med Chem, 2019).

Species: Sus scrofa
Details: at 1 µM

| Structure (SMILES) | inhibition [%] |
| --- | --- |
| OC1CN(CCC(F)Cc2ccccc2)CCc2cc(OCc3ccccc3)ccc21 (stereo not drawn) | 0 |
| OC1CN(CC(F)CCc2ccccc2)CCc2cc(OCc3ccccc3)ccc21 (stereo not drawn) | 0 |
| Oc1ccc2c(c1)CCN(CCC(F)Cc1ccccc1)CC2O (stereo not drawn) | 8 |
| Oc1ccc2c(c1)CCN(CCC(F)Cc1ccccc1)CC2 (racemic) | 15 |
| Oc1ccc2c(c1)CCN(CCCCc1ccccc1)CC2O (stereo not drawn) | 35 |

Test system: not listed separately
Test: Displacement of [3H] ifenprodil from GluN2B/GluN1a (unknown origin) expressed in mouse L(tk-) cell membranes incubated for 120 mins by scintillation counting method
Set-up: species or system Homo sapiens
Details: not given
How it was run: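 Membranes from mouse L(tk-) cells co-transfected with dexamethasone-inducible GluN1a/GluN2B (1:5), induced 24 h with 4 μM dexamethasone plus 4 μM ketamine.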

| Structure (SMILES) | Ki [µM] |
| --- | --- |
| OC1CN(CCC(F)Cc2ccccc2)CCc2cc(OCc3ccccc3)ccc21 (stereo not drawn) | 0.813 |
| OC1CN(CC(F)CCc2ccccc2)CCc2cc(OCc3ccccc3)ccc21 (stereo not drawn) | 0.784 |
| Oc1ccc2c(c1)CCN(CCC(F)Cc1ccccc1)CC2O (stereo not drawn) | 0.422 |

Biological target: T1, Sigma intracellular receptor 2 (Rattus norvegicus, UniProt Q5U3Y7)
T1 sequence (Q5U3Y7 whole entry): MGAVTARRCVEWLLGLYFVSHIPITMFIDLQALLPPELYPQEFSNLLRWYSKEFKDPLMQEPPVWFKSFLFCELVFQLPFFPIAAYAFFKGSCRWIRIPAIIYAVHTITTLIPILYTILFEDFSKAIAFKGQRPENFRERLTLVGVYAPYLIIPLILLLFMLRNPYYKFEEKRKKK
Test: Displacement of [3H]-di-o-tolylguanidine from sigma2 receptor in rat liver membranes incubated for 120 mins by scintillation counting method
Assay type: cell membranes
Details: not given

| Structure (SMILES) | Ki [µM] |
| --- | --- |
| OC1CN(CCC(F)Cc2ccccc2)CCc2cc(OCc3ccccc3)ccc21 (stereo not drawn) | 1.8 |
| OC1CN(CC(F)CCc2ccccc2)CCc2cc(OCc3ccccc3)ccc21 (stereo not drawn) | 1.4 |
| Oc1ccc2c(c1)CCN(CCC(F)Cc1ccccc1)CC2O (stereo not drawn) | 0.13 |

Biological target: Sigma non-opioid intracellular receptor 1 (Cavia porcellus, UniProt Q60492);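 also: radioligand displacement of [3H]-(+)-pentazocine from guinea pig brain cortex membranes, 120 min incubation, bound radioactivity read by scintillation counting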
Sequence (Q60492 whole entry): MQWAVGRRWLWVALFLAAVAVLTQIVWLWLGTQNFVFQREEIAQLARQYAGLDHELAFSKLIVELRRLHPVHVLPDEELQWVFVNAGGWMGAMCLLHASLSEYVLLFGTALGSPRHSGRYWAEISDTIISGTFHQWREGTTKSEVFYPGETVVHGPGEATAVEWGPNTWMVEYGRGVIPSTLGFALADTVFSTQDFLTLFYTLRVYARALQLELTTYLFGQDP
Assay type: cell membranes
Details: not given

| Structure (SMILES) | Ki [µM] |
| --- | --- |
| OC1CN(CCC(F)Cc2ccccc2)CCc2cc(OCc3ccccc3)ccc21 (stereo not drawn) | 0.183 |
| OC1CN(CC(F)CCc2ccccc2)CCc2cc(OCc3ccccc3)ccc21 (stereo not drawn) | 0.393 |
| Oc1ccc2c(c1)CCN(CCC(F)Cc1ccccc1)CC2O (stereo not drawn) | 1.4 |

Test system: not listed separately
Test: Selectivity ratio of Ki for sigma1 receptor in guinea pig brain cortex membranes to ratio of Ki for GluN2B/GluN1a (unknown origin) expressed in mouse L(tk-) cell membranes
Assay type: cell-based
Details: not given

| Structure (SMILES) | Ratio Ki |
| --- | --- |
| Oc1ccc2c(c1)CCN(CCC(F)Cc1ccccc1)CC2O (stereo not drawn) | 2 to 3 |
| Oc1ccc2c(c1)CCN(CCCCc1ccccc1)CC2O (stereo not drawn) | 2 to 3 |

Test system: not listed separately
Test: Selectivity ratio of Ki for sigma2 receptor in rat liver membranes to ratio of Ki for GluN2B/GluN1a (unknown origin) expressed in mouse L(tk-) cell membranes
Assay type: cell-based
Details: not given

| Structure (SMILES) | Ratio Ki |
| --- | --- |
| OC1CN(CCC(F)Cc2ccccc2)CCc2cc(OCc3ccccc3)ccc21 (stereo not drawn) | 2 |
| OC1CN(CC(F)CCc2ccccc2)CCc2cc(OCc3ccccc3)ccc21 (stereo not drawn) | 2 |
